The values below come from ChEMBL document CHEMBL4265907, “Design, synthesis and pharmacological evaluation of N4,N6-disubstituted pyrimidine-4,6-diamine derivatives as potent EGFR inhibitors in non-small cell lung cancer” (Eur J Med Chem, 2018).

Assay [1] addresses Vascular endothelial growth factor receptor 2 (Homo sapiens) (UniProt P35968). Nature of the assay: Inhibition of N-terminal GST-tagged human KDR cytoplasmic domain (790 to 1356 residues) expressed in baculovirus expression system at […] using FAM-labeled peptide as substrate after 10 mins by mobility shift assay relative to control. A digest of the protocol: (§1)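 Caliper mobility-shift kinase assay. Kinase in kinase base buffer was preincubated with compound for 10 min at room temperature. FAM-labelled peptide and ATP at Km were then added, and the reaction ran at 28 °C until quenched with buffer. Screening concentration was 1 µM. Percent inhibition = (max − conversion)/(max − min) × 100, with DMSO as max and a low control as min.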

The target in assay [2] is Fibroblast growth factor receptor 1 (Homo sapiens) (UniProt P11362). Nature of the assay: Inhibition of N-terminal GST-tagged human FGFR1 cytoplasmic domain (398 to 822 residues) expressed in baculovirus expression system at […] using FAM-labeled peptide as substrate after 10 mins by mobility shift assay relative to control. The method in brief: as §1
The target in assay [3] is Epidermal growth factor receptor (Homo sapiens, UniProt P00533). Nature of the assay: Inhibition of N-terminal GST-tagged wild type human EGFR cytoplasmic domain (669 to 1210 residues) expressed in baculovirus expression system using FAM-labeled peptide as substrate after 10 mins by mobility shift assay.
Assay [4] addresses Epidermal growth factor receptor (Homo sapiens, UniProt P00533, DEL747/DEL747-750). Description: Inhibition of N-terminal GST-tagged human EGFR del 747-750 mutant cytoplasmic domain expressed in baculovirus expression system using FAM-labeled peptide as substrate after 10 mins by mobility shift assay.
Assay [5] concerns NCI-H1975. Nature of the assay: Antiproliferative activity against human NCI-H1975 cells after 72 hrs by MTT assay. The settings on record: NCI-H1975, 72 h. The assay is classed as functional, cell-based. The method in brief:
(§2)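 Cells seeded at 3000/well in growth medium with 10% FBS and left overnight. Treated in triplicate for 72 h at nine concentrations (0.458 to 30,000 nM), with DMSO-only controls. MTT (5 mg/mL) added for the last 4 h, formazan dissolved in DMSO, absorbance read at 490 nm. IC50 from non-linear sigmoidal dose-response fit.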
For orientation: Tetrazolium dyes change colour on reduction, which living cells bring about.

In assay [6] the test system is A-431. Nature of the assay: Antiproliferative activity against human A431 cells after 72 hrs by MTT assay. In kind it is functional, cell-based. The settings on record: A-431, 72 h. A digest of the protocol:
as §2

Assay [7] relates to HCC827. Description: Antiproliferative activity against human HCC827 cells after 72 hrs by MTT assay. In kind it is functional, cell-based. To be noted: HCC827, 72 h. A digest of the protocol:
as §2

In assay [8] the test system is PC-9. Description: Antiproliferative activity against human PC9 cells after 72 hrs by MTT assay. The assay is classed as functional, cell-based. The settings on record: PC-9, 72 h. The method in brief: as §2
Assay [9] concerns BEAS-2B. Nature of the assay: Cytotoxicity against human BEAS2B cells after 72 hrs by MTT assay. The assay is classed as cell-based. A digest of the protocol: as §2
Assay [10] deals with NCI-H3255. Description: Antiproliferative activity against human H3255 cells after 72 hrs by MTT assay. In kind it is functional, cell-based. To be noted: NCI-H3255, 72 h. The method in brief: as §2

The structures appear in SMILES notation.

Chain of Vascular endothelial growth factor receptor 2 (Homo sapiens) (P35968 whole entry, the tested form may be a part): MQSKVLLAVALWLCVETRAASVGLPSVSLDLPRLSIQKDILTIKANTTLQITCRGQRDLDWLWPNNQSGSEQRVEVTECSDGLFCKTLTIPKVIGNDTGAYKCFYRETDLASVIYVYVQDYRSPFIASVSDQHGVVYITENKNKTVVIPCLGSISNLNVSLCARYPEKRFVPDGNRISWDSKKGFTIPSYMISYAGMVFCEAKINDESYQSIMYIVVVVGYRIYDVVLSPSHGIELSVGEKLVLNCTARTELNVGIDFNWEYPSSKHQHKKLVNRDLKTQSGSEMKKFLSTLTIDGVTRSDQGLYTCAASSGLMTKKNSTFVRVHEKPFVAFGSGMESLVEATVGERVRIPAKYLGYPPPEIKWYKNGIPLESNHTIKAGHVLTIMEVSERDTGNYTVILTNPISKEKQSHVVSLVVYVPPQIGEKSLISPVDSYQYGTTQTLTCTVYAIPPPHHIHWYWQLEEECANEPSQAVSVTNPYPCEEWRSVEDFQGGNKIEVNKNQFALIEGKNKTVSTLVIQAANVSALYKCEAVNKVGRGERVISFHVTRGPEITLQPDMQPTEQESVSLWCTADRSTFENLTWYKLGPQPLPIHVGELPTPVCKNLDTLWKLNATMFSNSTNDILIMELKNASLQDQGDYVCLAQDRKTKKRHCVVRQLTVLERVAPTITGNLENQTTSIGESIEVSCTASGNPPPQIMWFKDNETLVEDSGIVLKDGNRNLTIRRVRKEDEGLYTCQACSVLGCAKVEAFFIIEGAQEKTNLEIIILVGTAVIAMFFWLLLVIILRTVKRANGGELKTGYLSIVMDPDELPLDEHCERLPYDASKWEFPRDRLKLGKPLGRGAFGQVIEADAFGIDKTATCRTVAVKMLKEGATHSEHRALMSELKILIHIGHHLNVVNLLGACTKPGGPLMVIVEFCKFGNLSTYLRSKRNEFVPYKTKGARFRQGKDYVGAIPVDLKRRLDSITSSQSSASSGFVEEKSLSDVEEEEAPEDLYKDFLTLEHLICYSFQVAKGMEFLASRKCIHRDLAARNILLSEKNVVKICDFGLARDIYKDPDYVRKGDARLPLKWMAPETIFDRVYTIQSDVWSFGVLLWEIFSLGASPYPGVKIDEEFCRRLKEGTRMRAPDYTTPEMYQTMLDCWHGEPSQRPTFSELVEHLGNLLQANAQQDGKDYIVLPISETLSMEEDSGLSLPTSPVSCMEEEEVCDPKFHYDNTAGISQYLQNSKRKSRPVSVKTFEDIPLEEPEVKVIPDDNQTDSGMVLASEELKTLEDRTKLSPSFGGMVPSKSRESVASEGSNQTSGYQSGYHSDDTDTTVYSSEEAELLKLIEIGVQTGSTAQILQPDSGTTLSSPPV
Chain of Epidermal growth factor receptor (Homo sapiens, UniProt P00533) (P00533 whole entry, the tested form may be a part): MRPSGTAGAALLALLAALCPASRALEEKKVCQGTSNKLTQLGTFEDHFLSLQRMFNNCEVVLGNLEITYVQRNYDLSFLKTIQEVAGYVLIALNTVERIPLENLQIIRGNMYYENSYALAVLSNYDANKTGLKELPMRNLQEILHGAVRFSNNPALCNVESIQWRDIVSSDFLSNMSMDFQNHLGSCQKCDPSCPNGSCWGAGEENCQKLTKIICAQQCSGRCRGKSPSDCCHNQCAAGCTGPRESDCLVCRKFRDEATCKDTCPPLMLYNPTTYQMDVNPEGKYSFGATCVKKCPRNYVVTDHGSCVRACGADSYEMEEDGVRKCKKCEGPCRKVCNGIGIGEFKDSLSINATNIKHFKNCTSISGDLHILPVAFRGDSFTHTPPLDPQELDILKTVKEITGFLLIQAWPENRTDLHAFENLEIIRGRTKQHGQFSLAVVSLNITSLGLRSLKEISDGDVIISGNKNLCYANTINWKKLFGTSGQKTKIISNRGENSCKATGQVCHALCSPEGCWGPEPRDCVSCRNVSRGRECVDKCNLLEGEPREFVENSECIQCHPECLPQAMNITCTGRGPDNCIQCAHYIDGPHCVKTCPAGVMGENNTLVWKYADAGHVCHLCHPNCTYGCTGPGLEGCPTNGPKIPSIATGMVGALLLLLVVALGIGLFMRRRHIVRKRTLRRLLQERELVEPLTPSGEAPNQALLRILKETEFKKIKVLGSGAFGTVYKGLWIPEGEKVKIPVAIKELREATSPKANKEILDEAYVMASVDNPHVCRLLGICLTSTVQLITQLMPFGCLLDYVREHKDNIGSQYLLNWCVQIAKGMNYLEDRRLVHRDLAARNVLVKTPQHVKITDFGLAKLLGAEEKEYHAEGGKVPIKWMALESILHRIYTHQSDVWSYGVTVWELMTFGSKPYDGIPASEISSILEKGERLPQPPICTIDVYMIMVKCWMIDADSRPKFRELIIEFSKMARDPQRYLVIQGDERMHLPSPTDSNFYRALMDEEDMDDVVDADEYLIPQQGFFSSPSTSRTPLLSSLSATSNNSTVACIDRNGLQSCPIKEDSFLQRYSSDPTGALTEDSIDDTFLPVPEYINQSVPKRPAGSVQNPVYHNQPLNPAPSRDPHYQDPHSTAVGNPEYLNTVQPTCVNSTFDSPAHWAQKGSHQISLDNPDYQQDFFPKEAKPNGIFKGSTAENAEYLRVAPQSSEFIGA
Chain of Epidermal growth factor receptor (Homo sapiens, UniProt P00533, DEL747/DEL747-750) (P00533 with tags, fused parts or gaps DEL747/DEL747-750 limits assumed): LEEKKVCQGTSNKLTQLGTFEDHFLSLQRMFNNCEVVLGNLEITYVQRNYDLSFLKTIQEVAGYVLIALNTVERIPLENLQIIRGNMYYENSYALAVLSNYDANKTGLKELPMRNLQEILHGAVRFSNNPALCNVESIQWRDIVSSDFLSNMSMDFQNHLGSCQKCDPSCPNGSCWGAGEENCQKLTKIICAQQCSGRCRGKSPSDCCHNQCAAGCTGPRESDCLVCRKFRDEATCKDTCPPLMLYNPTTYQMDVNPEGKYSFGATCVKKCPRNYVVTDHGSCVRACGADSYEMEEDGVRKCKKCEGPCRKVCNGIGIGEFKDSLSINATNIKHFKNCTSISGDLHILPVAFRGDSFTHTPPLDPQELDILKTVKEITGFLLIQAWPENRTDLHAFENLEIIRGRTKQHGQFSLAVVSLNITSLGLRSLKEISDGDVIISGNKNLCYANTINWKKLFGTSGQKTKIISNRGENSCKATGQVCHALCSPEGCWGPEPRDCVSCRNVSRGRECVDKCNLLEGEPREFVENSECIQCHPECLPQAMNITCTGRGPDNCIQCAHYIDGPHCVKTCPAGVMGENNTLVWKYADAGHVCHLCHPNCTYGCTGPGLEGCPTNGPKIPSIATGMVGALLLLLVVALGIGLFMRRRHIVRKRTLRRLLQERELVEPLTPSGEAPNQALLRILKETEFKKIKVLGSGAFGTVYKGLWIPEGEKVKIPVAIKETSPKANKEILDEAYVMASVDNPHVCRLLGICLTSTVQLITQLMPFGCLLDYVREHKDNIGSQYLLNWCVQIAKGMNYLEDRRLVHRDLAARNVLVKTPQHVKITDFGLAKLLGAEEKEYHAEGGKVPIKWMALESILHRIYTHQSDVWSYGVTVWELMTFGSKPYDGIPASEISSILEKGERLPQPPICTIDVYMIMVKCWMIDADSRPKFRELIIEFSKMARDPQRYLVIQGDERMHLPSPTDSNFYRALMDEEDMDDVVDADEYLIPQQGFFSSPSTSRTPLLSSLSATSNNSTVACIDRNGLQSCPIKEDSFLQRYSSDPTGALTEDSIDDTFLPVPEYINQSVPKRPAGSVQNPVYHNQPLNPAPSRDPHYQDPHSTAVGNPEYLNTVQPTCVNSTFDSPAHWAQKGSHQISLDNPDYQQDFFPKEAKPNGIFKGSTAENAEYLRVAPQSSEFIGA

For `COc1ccc(OC)c(Nc2cc(Nc3ccc(S(N)(=O)=O)cc3)ncn2)c1`, the inhibition – broadly, the drop in the measured response relative to a control, in per cent – was 26.2% in assay [1] and -8.2% in assay [2]. The IC50 (as a rule, the point on the concentration scale where inhibition reaches its midpoint) is 779 nM in [3] and 467 nM in assay [4].
For the molecule `CCOC(=O)c1ccc(Nc2cc(Nc3cccc(OC)c3)ncn2)cc1`, the inhibition in [1] was 11.7%; in assay [2], -9.3%. Moreover, the concentration for half-maximal inhibition (IC50) is more than 10000 nM in assay [3] and 1190 nM in [4].
Consider `COc1cccc(Nc2cc(Nc3cccc(Cl)c3)ncn2)c1`, for which the IC50 in assay [5] was more than 30000 nM; in assay [3], more than 10000 nM; in [6] it was 15200 nM; in assay [7] it was 4040 nM; in assay [8] it was 1660 nM; in assay [9] it was 17600 nM. The IC50 in assay [4] is 974 nM; in assay [10], more than 30000 nM. Further, the inhibition in assay [1] is 19.2%; in [2], -3.8%.
For `COc1ccc(OC)c(Nc2cc(Nc3ccc(F)cc3)ncn2)c1`, the IC50 in assay [5] was more than 30000 nM; in assay [3], 336 nM; in assay [6], more than 30000 nM; in assay [7] it was 1720 nM; in assay [8], 640 nM; in assay [9], 18000 nM. The values for the IC50 in [4] and in assay [10] were 208 nM and more than 30000 nM, respectively. Further, the inhibition in assay [1] is 12.4%; in assay [2] it was -3.1%.
For `O=C(O)CCCC(=O)Nc1cc(Nc2ccccc2)ncn1`, the IC50 in [5] is 1850 nM; in assay [3], more than 10000 nM; in assay [6] it was 1190 nM; in assay [7], 2220 nM; in assay [8], 940 nM; in assay [9] it was 17900 nM. Further, the 50% inhibitory concentration (IC50) in [4] amounted to 105 nM; in assay [10], 2940 nM. For the same molecule, the inhibition in [1] was 4.9%; in assay [2], -4%.
For `COc1cccc(Nc2cc(Nc3ccc(S(N)(=O)=O)cc3)ncn2)c1`, the inhibition is 12.4% in assay [1] and -8.8% in [2]. Also, the figures for the half-maximal inhibitory concentration (IC50) in assay [3] and in assay [4] were more than 10000 nM and 1230 nM, respectively.
In the case of `CCOC(=O)CCCC(=O)Nc1cc(Nc2cccc(Cl)c2)ncn1`, the half-maximal inhibitory concentration (IC50) is more than 30000 nM in [5]; 27 nM in [3]; 490 nM in assay [6]; more than 30000 nM in assay [7]; more than 30000 nM in assay [8]; 21100 nM in [9]. Further, the IC50 in [4] was more than 10000 nM; in assay [10] it was more than 30000 nM. In addition, the inhibition in assay [1] came to 16%; in assay [2], 0.5%.
Regarding `O=C(O)CCCC(=O)Nc1cc(Nc2cccc(Br)c2)ncn1`, the figures for the inhibition in assay [1] and in [2] were 6.5% and -1.1%, respectively. Also, the half-maximal inhibitory concentration (IC50) in assay [3] is 70 nM; in [4], more than 10000 nM.
On to `O=C(O)CCC(=O)Nc1cc(Nc2ccc(Cl)cc2)ncn1`, for which the IC50 was 2730 nM in [5]; more than 10000 nM in assay [3]; 1900 nM in assay [6]; 3130 nM in assay [7]; 790 nM in assay [8]; 19000 nM in assay [9]. Moreover, the IC50 in assay [4] was 792 nM; in assay [10], 4370 nM. The figures for the inhibition in [1] and in assay [2] were 15.7% and 5.2%, respectively.
As for `CCOc1ccc(Nc2cc(NC(=O)c3ccccc3)ncn2)cc1`, the IC50 in assay [5] is 7070 nM; in assay [3] it was more than 10000 nM; in assay [6] it was 6540 nM; in assay [7] it was 7000 nM; in [8], 2090 nM; in assay [9] it was 17400 nM. Besides, the IC50 in assay [4] amounted to 754 nM; in assay [10], 9170 nM. The inhibition in assay [1] was 11.3%; in assay [2] it was -8.8%.
On to `Clc1ccc(Nc2cc(Nc3cccc(Cl)n3)ncn2)cc1`, for which the IC50 in assay [5] is more than 30000 nM; in assay [3] it was 324 nM; in assay [6], more than 30000 nM; in [7], more than 30000 nM; in assay [8], 1180 nM; in assay [9] it was 18000 nM. Besides, the IC50 in [4] was 229 nM; in assay [10], more than 30000 nM. Also, the results for the inhibition in assay [1] and in [2] were 8.5% and -5.7%, respectively.
On to `COc1ccc(OC)c(Nc2cc(Nc3ccc(N4CCN(C)CC4)cc3)ncn2)c1`, for which the IC50 was more than 30000 nM in assay [5]; 288 nM in [3]; more than 30000 nM in [6]; 24300 nM in assay [7]; more than 30000 nM in assay [8]; 18100 nM in [9]. For the same molecule, the values for the IC50 in assay [4] and in assay [10] were more than 10000 nM and more than 30000 nM, respectively. Further, the inhibition in assay [1] is 28.5%; in assay [2] it was 4.7%.
On to `O=C(O)CCCC(=O)Nc1cc(Nc2ccc(Cl)cc2)ncn1`, for which the inhibition was 18% in [1] and -7.2% in assay [2]. In addition, the IC50 in assay [3] was more than 10000 nM; in [4], 944 nM.
With `CCNc1cc(Nc2cccc(Cl)c2)ncn1`, the inhibition in assay [1] is 6.9%; in assay [2], -7.7%. Moreover, the IC50 in assay [3] was 170 nM; in assay [4], more than 10000 nM.
Take `O=C(Nc1cc(N2CCOCC2)ncn1)c1ccc(F)cc1`: the IC50 is 1970 nM in assay [5]; 131 nM in [3]; 1130 nM in assay [6]; 1960 nM in assay [7]; 870 nM in [8]; 21000 nM in assay [9]. Further, the IC50 stood at 63 nM in assay [4] and 1870 nM in [10]. The inhibition in assay [1] is 31%; in assay [2], 8.8%.
With `COc1cc(Nc2cc(Nc3ccc(Cl)cc3)ncn2)cc(OC)c1OC`, the results for the inhibition in [1] and in assay [2] were 37.1% and 1.2%, respectively. Moreover, the figures for the IC50 in assay [3] and in assay [4] were 901 nM and more than 10000 nM, respectively.
In the same order, the values of `COc1ccc(OC)c(Nc2cc(NCCc3cccs3)ncn2)c1` are 14.6%, -8.2%, 125 nM and 102 nM.
Consider `COc1ccc(OC)c(Nc2cc(NC(=O)CCCC(=O)O)ncn2)c1`, for which the inhibition in assay [1] is 23.6%; in [2], -3.7%. Further, the IC50 was 68 nM in assay [3] and more than 10000 nM in assay [4].
As for `O=C(Nc1cc(Nc2ccc(Cl)cc2)ncn1)c1ccc(F)cc1`, the IC50 was 17600 nM in assay [5]; more than 10000 nM in [3]; more than 30000 nM in [6]; more than 30000 nM in [7]; 820 nM in [8]; 18600 nM in assay [9]. Besides, the IC50 is 1410 nM in assay [4] and more than 30000 nM in [10]. Also, the inhibition in assay [1] was 9.3%; in assay [2], 16.3%.
For `CCOC(=O)CCC(=O)Nc1cc(Nc2cccc(Br)c2)ncn1`, the inhibition in assay [1] is 5.7%; in assay [2] it was -7.1%. The half-inhibitory concentration (IC50) in assay [3] is more than 10000 nM; in assay [4], 933 nM.
Regarding `Clc1ccc(Nc2cc(Nc3ccc(Cl)cc3)ncn2)cc1`, the values for the inhibition in [1] and in assay [2] were 8.5% and -1.3%, respectively.
